{"source": "ChEMBL document CHEMBL5625195", "about": "“Identification of novel tetrahydroquinoxaline derived phenyl ureas as modulators of the hepatitis B virus nucleocapsid assembly” (Eur J Med Chem, 2023)", "key": {"[1]": {"system": "AML12", "assay": "Cytotoxicity against mouse AML12 cells assessed as reduction in cell viability incubated for 48 hrs by MTT assay", "type": "toxicity, cell-based", "details": "aml12, 48 h", "summary_of_the_method": "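Stable AML12HBV10 hepatocytes (AML12-derived), cultured without tetracycline, were exposed to 2-fold serial dilutions (50 μM to 1.56 μM) for 48 h. Viability was inspected microscopically and quantified by MTT. CC50 was the concentration lowering viability by 50%.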"}, "[2]": {"system": "Hepatitis B virus", "assay": "Antiviral activity against HBV infected in AML12HBV10 cells assessed as change in core protein at 1 to 5 uM after 2 days by Northern blot hybridization", "type": "functional, organism-based", "details": "dose 1-5 µM, time 2.0 day", "summary_of_the_method": "(§1)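 AML12HBV10 cells in 24-well plates were kept with or without tetracycline for 24 h. Tet-maintained cells served as the no-pgRNA negative control. Cells were then mock (DMSO) or compound treated for 48 h. Total viral RNA and encapsidated pgRNA were read by Northern blot with rRNA as loading control. Core protein was read by Western blot (C-terminal 14-residue antibody, β-actin control), capsids by native particle gel assay, and replication intermediates by Southern blot.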"}, "[3]": {"system": "Hepatitis B virus", "assay": "Antiviral activity against HBV infected in AML12HBV10 cells assessed as reduction viral replication incubated for 48 hrs", "type": "functional, organism-based", "details": "AML12HBV10, 48 h", "summary_of_the_method": "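AML12HBV10 cells were seeded at 2 x 10^4 per well without tetracycline. After one day, 2-fold serial dilutions (10 μM to 0.08 μM) were applied for 48 h. Lysates were denatured, neutralized and dot-blotted, then hybridized with a 32P-labelled riboprobe specific for HBV minus-strand DNA and read by phosphorimager. EC50 was the concentration reducing HBV DNA by 50%.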"}, "[4]": {"system": "Hepatitis B virus", "assay": "Antiviral activity against HBV infected in AML12HBV10 cells assessed as decrease in encapsidated pgRNA at 1 to 5 uM after 2 days by Northern blot hybridization", "type": "functional, organism-based", "details": "dose 1-5 µM, time 2.0 day", "summary_of_the_method": "(§2)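 AML12HBV10 cells were induced by tetracycline withdrawal for 24 h, then mock (DMSO) or compound treated for 48 h, with tetracycline-maintained cells as negative control. Encapsidated pgRNA was detected by Northern blot hybridization, using ribosomal RNA as loading control.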"}, "[5]": {"system": "Hepatitis B virus", "assay": "Antiviral activity against HBV infected in AML12HBV10 cells assessed as decrease in viral DNA replication at 1 to 5 uM after 2 days by Northern blot hybridization", "type": "functional, organism-based", "details": "dose 1-5 µM, time 2.0 day", "summary_of_the_method": "as §1"}, "[6]": {"system": "Hepatitis B virus", "assay": "Antiviral activity against HBV infected in AML12HBV10 cells assessed as change in total viral RNA at 1 to 5 uM after 2 days by Northern blot hybridization", "type": "functional, organism-based", "details": "dose 1-5 µM, time 2.0 day", "summary_of_the_method": "as §1"}, "[7]": {"system": "Hepatitis B virus", "assay": "Antiviral activity against HBV infected in AML12HBV10 cells assessed as decrease in capsid assembly at 1 to 5 uM after 2 days by Northern blot hybridization", "type": "functional, organism-based", "details": "dose 1-5 µM, time 2.0 day", "summary_of_the_method": "(§3)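 AML12HBV10 cells (mouse hepatocyte line carrying tetracycline-inducible, envelope-deficient HBV genome) in 24-well plates. Tetracycline was removed for 24 h before treatment; tetracycline-maintained cells served as negative control. Cells were mock (DMSO) or compound treated for a further 48 h. Intracellular capsids and core-associated DNA were resolved by native agarose gel particle assay.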"}, "[8]": {"system": "Hepatitis B virus", "assay": "Antiviral activity against HBV infected in AML12HBV10 cells assessed as change in total viral RNA at 1 uM after 2 days by Northern blot hybridization", "type": "functional, organism-based", "details": "time 2.0 day", "summary_of_the_method": "as §1"}, "[9]": {"system": "Hepatitis B virus", "assay": "Antiviral activity against HBV infected in AML12HBV10 cells assessed as change in DNA replication intermediates at 1 uM after 2 days by Northern blot hybridization", "type": "functional, organism-based", "details": "time 2.0 day", "summary_of_the_method": "as §1"}, "[10]": {"system": "Hepatitis B virus", "assay": "Antiviral activity against HBV infected in AML12HBV10 cells assessed as change in encapsidated pgRNA at 1 uM after 2 days by Northern blot hybridization", "type": "functional, organism-based", "details": "time 2.0 day", "summary_of_the_method": "as §2"}, "[11]": {"system": "Hepatitis B virus", "assay": "Antiviral activity against HBV infected in AML12HBV10 cells assessed as change in capsids at 1 uM after 2 days by Northern blot hybridization", "type": "functional, organism-based", "details": "time 2.0 day", "summary_of_the_method": "as §3"}, "[12]": {"system": "Hepatitis B virus", "assay": "Antiviral activity against HBV infected in AML12HBV10 cells assessed as change in capsid associated viral DNA at 1 uM after 2 days by Northern blot hybridization", "type": "functional, organism-based", "details": "time 2.0 day", "summary_of_the_method": "as §3"}, "[13]": {"system": "Hepatitis B virus", "assay": "Antiviral activity against HBV infected in AML12HBV10 cells assessed as change in core protein at 1 uM after 2 days by Northern blot hybridization", "type": "functional, organism-based", "details": "time 2.0 day", "summary_of_the_method": "as §1"}, "[14]": {"system": "Hepatitis B virus", "assay": "Antiviral activity against HBV infected in AML12HBV10 cells assessed as accumulation of capsid at 5 uM after 2 days by Northern blot hybridization", "type": "functional, organism-based", "details": "time 2.0 day", "summary_of_the_method": "as §3"}, "[15]": {"system": "Hepatitis B virus", "assay": "Antiviral activity against HBV infected in AML12HBV10 cells assessed as reduction in viral DNA replication at 2 uM after 2 days by Northern blot hybridization", "type": "functional, organism-based", "details": "time 2.0 day", "summary_of_the_method": "as §1"}, "[16]": {"system": "Hepatitis B virus", "assay": "Antiviral activity against HBV infected in AML12HBV10 cells assessed as decrease in capsid assembly at 2 uM after 2 days by Northern blot hybridization", "type": "functional, organism-based", "details": "time 2.0 day", "summary_of_the_method": "as §3"}, "[17]": {"system": "Hepatitis B virus", "assay": "Antiviral activity against HBV infected in AML12HBV10 cells assessed as reduction in encapsidated pgRNA at 2 uM after 2 days by Northern blot hybridization", "type": "functional, organism-based", "details": "time 2.0 day", "summary_of_the_method": "as §2"}, "[18]": {"system": "Hepatitis B virus", "assay": "Antiviral activity against HBV infected in AML12HBV10 cells assessed as reduction in viral DNA replication at 5 uM after 2 days by Northern blot hybridization", "type": "functional, organism-based", "details": "time 2.0 day", "summary_of_the_method": "as §1"}, "[19]": {"system": "Hepatitis B virus", "assay": "Antiviral activity against HBV infected in AML12HBV10 cells assessed as reduction in encapsidated pgRNA at 5 uM after 2 days by Northern blot hybridization", "type": "functional, organism-based", "details": "time 2.0 day", "summary_of_the_method": "as §2"}}, "note": "Calls of active or inactive are those of the source. The rule behind the calls is not given here.", "data": [{"smiles": "O=C(Nc1ccc(F)c(Cl)c1)N1CCNc2ccccc21", "values": [{"measurement": "CC50", "setting": "[1]", "value": "> 100000", "unit": "nM"}, {"measurement": "Activity", "setting": "[2]", "value": "inactive"}, {"measurement": "EC50", "setting": "[3]", "value": 510, "unit": "nM"}, {"measurement": "Activity", "setting": "[4]", "value": "Active"}, {"measurement": "Activity", "setting": "[5]", "value": "Active"}, {"measurement": "Activity", "setting": "[6]", "value": "inactive"}, {"measurement": "Activity", "setting": "[7]", "value": "Active"}]}, {"smiles": "C=C1[C@H](CO)[C@@H](O)C[C@@H]1n1cnc2c(=O)[nH]c(N)nc21", "values": [{"measurement": "Activity", "setting": "[8]", "value": "inactive"}, {"measurement": "Activity", "setting": "[9]", "value": "Active"}, {"measurement": "Activity", "setting": "[10]", "value": "inactive"}, {"measurement": "Activity", "setting": "[11]", "value": "inactive"}, {"measurement": "Activity", "setting": "[12]", "value": "Active"}, {"measurement": "Activity", "setting": "[13]", "value": "inactive"}]}, {"smiles": "COC(=O)C1=C(C)NC(c2ncc(F)cc2F)=N[C@H]1c1ccc(F)cc1Cl", "values": [{"measurement": "Activity", "setting": "[14]", "value": "Active"}, {"measurement": "Activity", "setting": "[15]", "value": "Active"}, {"measurement": "Activity", "setting": "[16]", "value": "Active"}, {"measurement": "Activity", "setting": "[17]", "value": "Active"}]}, {"smiles": "CCC(C)NS(=O)(=O)c1ccc(F)c(C(=O)Nc2ccc(F)c(F)c2)c1", "note": "(centres undefined)", "values": [{"measurement": "Activity", "setting": "[18]", "value": "Active"}, {"measurement": "Activity", "setting": "[19]", "value": "Active"}]}]}
